Assay outcomes (PubChem)
ABCB1 inh: human ABCB1 inhibition, ABCG2 as counter-screen; CCRF-Adr cells, JC-1 efflux, flow cytometry; hit rate 0.067% among 190,000; P08183; inhibition, % at 6.6 µM; in the data active means inhibition above about 40%;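 further: 0% = vehicle and 100% = reference inhibitor; higher value means more JC-1 retained so stronger ABCB1 efflux block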
MEKK3 PB1 HTS: MEKK3-MEK5 PB1 interaction, increase or decrease. binding response (% of control), % at 10 µM. hit rate 1.4% among 290,000. Q99759. bead-based flow cytometry, Alexa488-MEK5 binding to MEKK3; actives lie on both sides; 0 = blocked by unlabeled MEK5, 100 = vehicle. AID 1529;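 active means binding response more than 3 SD above or below the average of its plate-row segment, actives on both sides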;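 further: Alexa488 bead fluorescence after subtracting the streptavidin-only scavenger bead signal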
MEKK2wt PB1 HTS: raises or lowers MEK5 binding to wildtype human MEKK2 PB1 domain. Q9Y2U5. bead flow cytometry, Alexa488-MEK5 binding to MEKK2 WT; actives lie on both sides. binding response (% of control), % at 10 µM. hit rate 1.1% among 290,000. AID 1531; in the data active means binding response below about 67% or above about 130%
MEKK2 mut-MEK5: signal of MEK5 binding to mutant human MEKK2 PB1 domain; hit rate 0.35% among 290,000; percent response, % at 10 µM; bead flow cytometry, Alexa488-MEK5 binding to MEKK2 mutant; in the data active means percent response above about 24%, passing the limit was not always enough
Efflux pump mplx: blocks antifungal efflux pumps in multiplex yeast assay; S. cerevisiae Candida pump triplex, Nile Red efflux; inhibition, % at 10 µM; hit rate 0.44% among 330,000; AID 485275;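 active means plate passing quality check with inhibition over a set limit, or well fluorescence over plate mean plus 4 SD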;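 further: Nile Red retained in pooled yeast measured as flow cytometry median fluorescence; 0% = buffer negative control and 100% = Enniatin B positive control; higher means more Nile Red kept so more efflux inhibition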
ABCG2 block: human ABCG2 inhibition, ABCB1 as counter-screen; Q9UNQ0; IgMXP3 cells, JC-1 efflux, flow cytometry; inhibition, % at 6.6 µM; hit rate 0.1% among 190,000; AID 1325;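 active means inhibition above 80%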;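 further: 0% = DMSO and 100% = nicardipine control wells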
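Test system: IgMXP3 (ABCG2) plus far-red-tagged CCRF-Adr (ABCB1) cells / Amount: 3 million cells/mL in well / Reagent: JC-1 transporter substrate / Timing: 10 min compound exposure, 25 °C / Signal: flow cytometry, 530 nm JC-1 signal / Read-out: percent efflux inhibition, scaled nicardipine 100% to DMSO 0% / Benchmarks: nicardipine as high control, DMSO as low control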
MEKK2wt confirm: raises or lowers MEK5 binding to wildtype human MEKK2, retest; shares compounds with MEKK3 PB1 HTS; bead flow cytometry, Alexa488-MEK5 binding to MEKK2 WT; actives lie on both sides; binding response (% of control), % at 10 µM; hit rate 2.4% among 5,900; AID 1892; in the data active means binding response below about 16% or above about 210%; inactive means in between
MEKK2mut-MEK5: signal of MEK5 binding to mutant human MEKK2, retest; shares compounds with MEKK3 PB1 HTS; bead flow cytometry, Alexa488-MEK5 binding to MEKK2 mutant; AID 1893; hit rate 2% among 5,900; percent response, % at 10 µM; in the data active means percent response mostly above about 71%, no sharp cut-off; inactive means mostly below about 38%;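 further: higher means compound restores mutant binding toward wildtype level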
MEKK3 confirm: MEKK3-MEK5 PB1 inhibition, single concentration confirmation. shares compounds with MEKK3 PB1 HTS. bead flow cytometry, Alexa488-MEK5 binding to MEKK3; stronger effect = lower value. binding response (% of control), % at 10 µM. hit rate 1.8% among 5,900. AID 1894;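 active means binding response below 72% of control, or above a set upper limit, though filed actives all read lower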;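 further: 100% = DMSO only wells and 0% = binding blocked by excess unlabeled MEK5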
An asterisk follows results filed as active; u = inconclusive; x = not tested or not shown; ! = a repeat was not active; [ ] = dose if it differs, or a comment. Only some compounds are listed: those with a hit (about 2.5% of all), similar ones and a draw of the others.

SMILES | ABCB1 inh | MEKK3 PB1 HTS | MEKK2wt PB1 HTS | MEKK2 mut-MEK5 | Efflux pump mplx | ABCG2 block | MEKK2wt confirm | MEKK2mut-MEK5 | MEKK3 confirm
O=C1NC(=O)/C(=C\c2ccc(O)cc2O)S1 | -1 | 86 | 82 | -14 | 0 | -1 | x | x | x
CCOc1ccc(N2CC(C(=O)Nc3nnc(CC)s3)CC2=O)cc1 (centres undefined) | x | 98 | 96 | -7 | 0 | x | x | x | x
COCC(C)n1c(C)cc(C(=O)COC(=O)CNC(=O)c2ccccc2)c1C (centres undefined) | 1 | 131* | 106 | 0 | 0 | 2 | 102 | 4 | 101
CCCCCCSc1ccc([C@H]2N[C@@](C)(C(=O)OC)[C@H]3C(=O)N(CC)C(=O)[C@@H]23)cc1 | x | x | x | x | 0 | x | x | x | x
CC(C)c1ccc(N2C(=NC(=O)C3CC3)SC3CS(=O)(=O)CC32)cc1 (centres undefined) | x | 103 | 106 | 9 | 0 | x | x | x | x
NC(N)=NC(=S)Nc1ccc(Cl)cc1 | x | 99 | 106 | 6 | 0 | x | x | x | x
Fc1ccc(C(c2ccc(F)cc2)N2CCN(C/C=C/c3ccccc3)CC2)cc1 | 2 | 113 | 210*! | 26*! | 0 | 2 | 184 | 39 | 110
O=C(CSc1nnc(-c2cccnc2)o1)N1CCCCC1 | x | 104 | 104 | 10 | 0 | x | x | x | x
CC1CCC2(CC1)OCC1(CCC3(COC4(CCC(C)CC4)OC3)C1=O)CO2 (centres undefined) | 0 | 92 | 97 | 0 | 0 | -1 | x | x | x
Cc1ccc(Oc2cc([N+](=O)[O-])cc3c2C(=O)Nc2ccccc2O3)cc1 | 6 | 130* | 94 | -2 | 0 | 26 | 95 | -4 | 100
COc1ccc(C)cc1N(C(=O)COc1cccc(F)c1)c1nc2ccccc2s1 | 2 | 143* | 108 | 1 | 0 | 15 | 96 | -7 | 87
CCCc1nc2nc(C)c(NS(=O)(=O)c3ccc(Cl)cc3)c(=O)n2[nH]1 | x | 103 | 103 | -1 | 0 | x | x | x | x
N/C(=N\OS(=O)(=O)c1ccccc1)c1cccnc1 | 0 | 130* | 106 | 0 | 0 | 1 | 109 | 7 | 108
O=S(=O)(NCCSc1ccccc1)c1cccs1 | 0 | 104 | 100 | -2 | 0 | 1 | x | x | x
c1ccc(-c2nc3ccccc3[nH]2)cc1 | x | 103 | 108 | 8 | 0 | x | x | x | x
CC(C)NC(=O)Cc1ccc(Br)cc1 | 0 | 111 | 110 | 3 | 0 | 9 | x | x | x
COc1cc(CNCCc2ccccc2)cc(Br)c1OCC(=O)Nc1ccccc1C | 9 | 95 | 182* | 33 | 0 | 12 | 137 | 15 | 106
CCCCCc1ccc(OCCCC[n+]2ccc(C)cc2)c(CCCCC)c1 | 3 | 106 | 186* | 16 | 0 | 10 | 177 | 40 | 110
CCCCCC(=O)N1CC2(CC(c3cccc(NC(=O)CC(c4ccccc4)c4ccccc4)c3)=NO2)C[C@@H]1C(N)=O (some centres undefined) | x | 81*[inhibitor] | 96 | 3 | 0 | x | 98 | -11 | 98
COc1ccc(C(=O)NC(=S)Nc2ccc3[nH]c(=O)[nH]c3c2)cc1 | x | 102 | 100 | -3 | 0 | x | x | x | x
CCN1CCN(S(=O)(=O)c2cccc([N+](=O)[O-])c2)CC1 | 0 | u | u | -45 | 0 | 2 | x | x | x
COc1ccc(CN(C)C(=O)COC(=O)c2cc([N+](=O)[O-])ccc2N2CCCC2)c(OC)c1OC | x | x | x | x | -1 | x | x | x | x
COc1cc(OC)c2c(-c3ccccc3)cc(=O)oc2c1C(CCN1CCCCC1)c1ccc(N(C)C)cc1 (centres undefined) | x | 127 | 183* | 20 | 0 | x | 154 | 34 | 104
Cc1nc2c(cc1C(=O)N/N=C/c1ccc([N+](=O)[O-])cc1)c(=O)n(C)c(=O)n2C | 1 | 135* | 108 | 1 | 0 | 11 | 105 | 12 | 111
CCOP(=O)(OCC)C(Nc1cccc(C(F)(F)F)c1)c1ccc(Br)cc1 (centres undefined) | 0 | 115 | 103 | 1 | x | 1 | x | x | x
SMILES | ABCB1 inh | MEKK3 PB1 HTS | MEKK2wt PB1 HTS | MEKK2 mut-MEK5 | Efflux pump mplx | ABCG2 block | MEKK2wt confirm | MEKK2mut-MEK5 | MEKK3 confirm
NC(=O)C1(c2ccccc2)OC1c1ccccc1 (centres undefined) | x | x | x | x | 0 | x | x | x | x
COc1ccc(CCNC(=S)Nc2ccc(C(C)C)cc2)cc1 | x | 134* | 115 | 25 | 0 | x | 101 | -4 | 96
C#CCOCCOCCOCCNc1nc(N2CCN(C(=O)CCCCCCCCCCNC(=O)[C@H](CCCCN)n3cc(CCO)nn3)CC2)nc(N2CCN(C(=O)CCCCCCCCCCNC(=O)[C@H](CCCN=C(N)N)n3cc(C[C@@H](C)CC)nn3)CC2)n1 | x | x | x | x | 0 | x | x | x | x
COc1ccc(C2C3=C(CC(C)(C)CC3=O)Nc3c2c(=O)n(C)c(=O)n3C)cc1OC (centres undefined) | 1 | 128* | 119 | 1 | 0 | 2 | 108 | 1 | 104
CC(=O)NS(=O)(=O)c1ccc(N=c2ssc3c2-c2cc(C)ccc2NC3(C)C)cc1 | 0 | 129* | 97 | 0 | -2 | -1 | 90 | -7 | 96
OCCN1CCN(c2nc(-c3ccccc3)nc3c2oc2ccccc23)CC1 | 1 | 103 | 110 | 7 | 0 | 1 | x | x | x
O=C(CN1CCN(Cc2ccc3c(c2)OCO3)CC1)N1CCc2[nH]c3ccc(F)cc3c2C1 | 1 | 110 | 129 | 32* | 0 | 6 | 118 | 9 | 105
CCOc1cc(CNCC(C)C)cc(Cl)c1OCc1ccccc1 | 0 | 110 | 121 | 2 | 0 | 2 | x | x | x
CC(C)NCC(O)c1ccc(NS(C)(=O)=O)cc1 (centres undefined) | x | 122*! | 119 | 6 | 0 | 0 | 101 | -5 | 99
C=Cn1cc[n+](CC(=O)C(C)(C)C)c1 | 0 | 137* | 107 | 2 | 0 | 0 | 106 | 10 | 106
COC(=O)/C(=C(O)\C=C\c1ccccc1[N+](=O)[O-])c1nc2ccccc2[nH]1 | x | 106 | 99 | 0 | 0 | x | x | x | x
CC(C)(C)c1cc[n+](/C(C(=S)NC2CC2)=C(/[O-])c2ccc(Cl)s2)cc1 | 0 | 81*[inhibitor] | 80 | -2 | 0 | 0 | 95 | -7 | 97
CCN(C(=O)COC(=O)c1cnc(C)cn1)C1CCCCC1 | 0 | 1.0*[inhibitor] | 2.0*[inhibitor] | -17 | 0 | 0 | 99 | -5 | 99
